CaV13 ICDI inh: Disruptors of the CACNA1D IQ motif to Ca2+-dependent inactivation inhibitor domain association, primary screening, Förster resonance energy transfer in intact living …; HEK cells, CFP/YFP FRET ICDI-IQ, plate reader, 10 min; percent FRET-ratio fall versus neutral wells; inhibition, % at 12.3 µM; 0.098% of 340,000 active;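 active = mean replicate inhibition of at least 30% and at least 1% of replicates passing that level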;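 note: 0% = median of the neutral control wells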
CAL PDZ FP-1: inhibitors of human CAL PDZ peptide binding; Q9HD26; purified CAL PDZ, TMR-peptide fluorescence polarization, 1 h; inhibition, % at 20 µM; 0.02% of 330,000 active;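 active = highest replicate inhibition of at least 40%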;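 note: plate controls were DMSO neutral control wells for no effect and unlabeled competitor peptide control wells for full effect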
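System: tagged CAL PDZ domain. Schedule: 1 h room-temperature incubation prior to read. Signal: fluorescence polarization (mP). Measure: percent inhibition from loss of millipolarization.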
CAL PDZ FP-2: blocks peptide binding to the human CAL PDZ domain; AID 602252; 0.92% of 300,000 active; inhibition, % at 24.9 µM; purified CAL PDZ, TMR-peptide fluorescence polarization, 1 h; Q9HD26;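 active = mean inhibition of at least 30% with at least half of replicates also reaching 30%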;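 note: 0% = DMSO neutral control and 100% = excess unlabeled competitor peptide PRC23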
C-LANA FP: KSHV C-LANA DNA binding inhibition. 0.078% of 340,000 active. MBP-C-LANA/FAM-LBS DNA binding, fluorescence polarization. inhibition, % at 9 µM;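 active = highest replicate inhibition at or above 60% at 9 µM, even if other replicates fall short; inactive = all replicates below 60% inhibition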;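 note: 0% = neutral control wells and 100% = 4 µM acridine orange control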
Keap1 Nrf2 FP: inhibitors of human Keap1-Nrf2 protein-protein interaction; Q14145; Keap1 Kelch-Nrf2 peptide fluorescence polarization, 1536-well; inhibition, % at 9.4 µM; 0.15% of 340,000 active; in the data active = inhibition above about 12%;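 note: human Keap1 Kelch domain with fluorescein labeled Nrf2 9mer peptide probe; 0% = neutral control wells and 100% = peptide positive control; higher means more block of Keap1 binding to Nrf2 peptide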
LANA-H2B inh: blocks KSHV LANA binding to histone H2A/H2B | 0.6% of 320,000 active | cell-free LANA-H2A/H2B peptide, fluorescence polarization | AID 2629 | Q9QR71 | inhibition, % (test concentration not listed); in the data active = inhibition mostly above about 10%, no sharp cut-off; inactive = mostly below about 6.7%
The depositor's hits bear a star; u = inconclusive; x = no result shown; + = active, no number. In the library only some 1.5% were active in any assay of this set; here they are far more common.

SMILES	CaV13 ICDI inh	CAL PDZ FP-1	CAL PDZ FP-2	C-LANA FP	Keap1 Nrf2 FP	LANA-H2B inh
COc1ccc2nc3c(cc2c1)c(NC(=O)c1cccs1)nn3CC(C)C	56*	-1	x	1	-2	2
Cc1ccc(S(=O)(=O)N=Nc2c(O)[nH]c3ccccc23)cc1	-9	-1	32*	-2	-6	1
COc1cc(NC(=O)COc2ccc3c(C)cc(=O)oc3c2C)cc(OC)c1OC	-2	-2	-3	-1	-4	1
Cc1ccc(S(C)(=O)=NC(=O)NC(=O)c2c(F)cccc2Cl)cc1 (centres undefined)	-5	-1	-2	-1	-2	1
CC(C)CCn1c(N2CCC(C(N)=O)CC2)nc2c1c(=O)[nH]c(=O)n2C	x	x	42*	0	-4	1
Cc1cccn2c(=O)c3cc(C(=O)NCCN4CCOCC4)c(=N)n(CCc4ccccc4)c3nc12	34*	-8	-4	-6	0	0
COC(=O)[C@]12C[C@H](CC(=O)NCCCCc3ccccc3)C(=O)N(CCC3=CCCCC3)C1=C[C@H](COCc1ccccc1)O[C@@H]2C	-6	x	x	x	x	x
COCCn1c(=N)c(S(=O)(=O)c2ccc(Br)cc2)cc2c(=O)n3ccccc3nc21	3	-2	-12	2	-4	-1
Cc1cccn2c(=O)c3cc(C(=O)NC4CCCC4)c(=N)n(CCc4ccccc4)c3nc12	2	-1	-2	2	-4	14*
Cc1ccc(CNC(=O)N2CCN(S(=O)(=O)c3ccccc3)CC2)cc1	-12	-1	5	0	-2	-1
O=C(/C=C/[C@H]1O[C@@H](n2ccc(=O)[nH]c2=O)[C@H](O)[C@@H]1O)NCc1cccc2ccccc12	-4	x	x	x	x	x
Cc1c(Br)ccc(NC(=O)CCN2C(=O)C3C4CCC(C4)C3C2=O)c1C (centres undefined)	-6	-1	32*	2	7	-1
O=S(=O)(c1ccccc1)N1CCN(CCc2ccccc2)CC1	-5	-5	69*	-1	-1	-13
CN(c1ccccc1)S(=O)(=O)c1cccc(C(=O)NCc2ccccc2)c1	-2	0	-2	0	-1	2
CN(C)C(=O)c1cccc(-c2cccc3nccn23)c1	-6	x	x	x	x	x
CC1(C)CC(=O)N(c2cccc(Cl)c2)C(=O)C1	-19	0	-5	5	0	8
O=C(O)c1cccc(NC(=O)c2ccccc2NC(=O)c2ccccc2F)c1	-19	0	x	1	6	17*
COC1=CC(=O)OC(c2ccccc2C(F)(F)F)C1 (centres undefined)	-16	x	x	x	x	x
COc1ccc(-c2nn(CCC#N)cc2/C=N/O)cc1OC	-6	9	58*	-3	-2	-1
O=C1CC2c3ccccc3C1C1C(=O)N(Cc3ccccc3)C(=O)C21 (centres undefined)	-7	-1	35*	0	3	0
Cc1nn(C)c(C)c1C(C)NC(=O)c1cc(COc2ccc(F)c(F)c2)on1 (centres undefined)	-2	0	40*	-1	2	-1
COc1cccc2c1C(=O)c1c(O)c3c(c(O)c1C2=O)CC(O)(C(=O)CO)CC3OC1CC(N(C)C)C(O)C(C)O1 (centres undefined)	-23	13	8	114*	u	x
COc1ccc(-c2nsc(SCC(=O)Nc3cc(C)on3)n2)cc1	-6	-2	-5	0	0	-1
COc1cccc(OC)c1C(=O)NCCOc1cc(C)cc(C)c1	-18	0	-5	-8	-2	1
O=C(C1CC(=O)N(c2ccc(Cl)cc2)C1)N1CCOCC1 (centres undefined)	-3	-1	-1	0	3	28*
O=C(NNC(=O)C1CCC1)c1ccc(Br)cc1	-2	0	50*	0	0	-5
CCN(CC)c1ccc(NC(=O)CCc2nnc3ccc(N4CCCC4)nn23)c(C)c1	-11	1	x	-1	-1	29*
Cc1ccc(C2OC34CCCCCC3C(C#N)(C(=N)O4)C2(C#N)C#N)cc1 (centres undefined)	-4	0	-5	-2	-2	-2
Cc1nn(CC(=O)N2CCc3ccccc3C2)c(C)c1[N+](=O)[O-]	2	-1	-4	-1	0	1
Cc1ccc(NC(=O)CCNC(=O)N2CC(=O)Nc3ccccc32)cc1Cl	-16	x	x	x	x	x

Screening data deposited in PubChem by Broad Institute.
